Assay results gathered from unrelated publications.
Protocols differ between the studies behind these lines.

C#Cc1ccc2c(c1)C(c1ccccc1F)=N[C@@H](C)c1c(C(=O)OCC(F)(F)F)ncn1-2 — compound remaining (metabolic stability; human, liver microsomes; 10 min): < 5%
Cc1nc(C(=O)N2CCC[C@H]2C(=O)N[C@@H](CCC2CCCCC2)C(=O)N[C@@H](CC(C)C)C(=O)NC(C)(C)C(=O)N[C@@H](CC(C)C)C(=O)N(C)[C@@H](CC(C)C)C(=O)NC(C)(C)C(=O)NC(C)(C)C(=O)NCCC(=O)NC2(CN(C)C)CCC2)co1 — IC50 (L6; cell growth or viability, resazurin; 68 h): > 8.45 µM
Cc1ncc2n1-c1ccc(Cl)cc1C(c1ccccc1F)=NC2 — compound remaining (metabolic stability; human, hepatocytes; 1 µM, 4 h): 26%
O=c1ccc2cc(O)c(OCCCCCn3ccnc3)cc2o1 — CC50 (HepG2.2.15; cell growth or viability, MTT; 9 days): 140 µM
COc1cc([C@@H]2c3cc4c(cc3[C@H](O)[C@H]3COC(=O)[C@H]23)OCO4)cc(OC)c1OC — IC50 (L6; cell growth or viability, resazurin; 70 h): 0.05 µM
Cc1nccn1CCCCOc1cc2oc(=O)ccc2cc1O — CC50 (HepG2.2.15; cell growth or viability, MTT; 9 days): > 648 µM
Cc1ncc2n1-c1ccc(Cl)cc1C(c1ccccc1F)=NC2 — compound remaining (metabolic stability; human, liver microsomes; 1 µM, 30 min): < 7%
N=c1c2c(-c3ccccc3)c(-c3ccccc3)n(Cc3ccccc3)c2ncn1[C@H]1CC[C@H](O)CC1 — compound remaining (metabolic stability; human, hepatocytes; 1 µM, 4 h): 86%
CCOC(=O)c1ncn2c1[C@H](C)N=C(c1ccccc1F)c1cc(C3CC3)ccc1-2 — compound remaining (metabolic stability; human, liver microsomes; 20 min): < 5%
COc1cc([C@@H]2c3cc4c(cc3[C@H](O)[C@H]3COC(=O)[C@H]23)OCO4)cc(OC)c1OC — IC50 (L6; cell growth or viability, resazurin; 72 h): 0.169 µM
